We go through 19 molecules from ChEMBL document CHEMBL1949540, “Dihydroagarofuran derivatives from the dried roots of Tripterygium wilfordii” (2012).

The term inhibition denotes the share of the control response that was lost under treatment.

Calls of active or inactive are those of the source. No cut-off for these calls is given here.

One experiment concerns Human alphaherpesvirus 2. The experiment is described as follows: Antiherpetic activity against HSV2 at 0.5 mg/ml by MTT assay. The experiment is classed as functional. An outline of the steps:
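Activity against HSV2 was assayed by a previously reported procedure. The initial concentration of test samples and of the acyclovir positive control was 0.5 mg/mL, and samples were tested at several concentration levels. Each level had four independent experiments. The end-point was an MTT assay read as optical density.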
For orientation: Formazan colour is commonly taken as a measure of viable cells.
As for `CC(=O)OC[C@]12[C@H](OC(C)=O)[C@H](OC(C)=O)[C@@H]3[C@@H](OC(C)=O)[C@@]14O[C@@]3(C)COC(=O)c1cccnc1C(C)C(C)C(=O)O[C@@H]([C@H](OC(C)=O)[C@@H]2OC(C)=O)[C@]4(C)O` (stereo not given in full), the inhibition result was “inactive”.
On the same count and under the same terms, as for `CC(=O)OC[C@]12[C@H](OC(C)=O)[C@H](OC(C)=O)[C@@H]3[C@@H](OC(=O)c4ccccc4)[C@@]14O[C@@]3(C)COC(=O)c1cccnc1C(C)C(C)C(=O)O[C@@H]([C@H](OC(C)=O)[C@@H]2OC(=O)c1ccccc1)[C@]4(C)O` (stereo not given in full), the entry is “inactive”.
In turn, `Nc1nc2c(ncn2COCCO)c(=O)[nH]1` [ACYCLOVIR] displayed an inhibition at 500 µg/mL of 66.3%.
Turning to `CC(=O)OC[C@]12[C@H](OC(C)=O)[C@H](OC(C)=O)[C@@H]3[C@@H](OC(C)=O)[C@@]14O[C@@]3(C)COC(=O)c1cnccc1C(C)C(C)C(=O)O[C@@H]([C@H](OC(C)=O)[C@@H]2OC(C)=O)[C@]4(C)O` (stereo not given in full), the inhibition entry was “inactive”.
On the same count and under the same terms, as for `CC(=O)OC[C@]12[C@H](OC(C)=O)C(=O)[C@@H]3[C@@H](OC(C)=O)[C@@]14O[C@@]3(C)COC(=O)c1cccnc1CCC(C)(OC(C)=O)C(=O)O[C@@H]([C@H](OC(=O)c1ccoc1)[C@@H]2OC(C)=O)[C@]4(C)O` (stereo not given in full), the entry is “inactive”.
On the same count and under the same terms, as for `CC(=O)OC[C@]12[C@H](OC(C)=O)[C@H](OC(C)=O)[C@@H]3[C@@H](OC(C)=O)[C@@]14O[C@@]3(C)COC(=O)c1cccnc1CCC(C)C(=O)O[C@@H]([C@H](OC(=O)c1ccccc1)[C@@H]2OC(C)=O)[C@]4(C)O` (stereo not given in full), the entry is “inactive”; as for `CC(=O)OC[C@]12[C@H](OC(C)=O)[C@H](OC(C)=O)[C@@H]3[C@@H](OC(C)=O)[C@@]14O[C@@]3(C)COC(=O)c1cccnc1CCC(C)(O)C(=O)O[C@@H]([C@H](OC(=O)c1ccco1)[C@@H]2OC(C)=O)[C@]4(C)O` (stereo not given in full), “inactive”.
For the molecule `CC(=O)OC[C@]12[C@H](OC(C)=O)[C@H](OC(C)=O)[C@@H]3[C@@H](OC(=O)c4ccccc4)[C@@]14O[C@@]3(C)COC(=O)c1cccnc1C(C)C(C)C(=O)O[C@@H]([C@H](OC(C)=O)[C@@H]2OC(C)=O)[C@]4(C)O` (stereo not given in full), the inhibition at 500 µg/mL is 22.3%.
With `CC(=O)OC[C@]12[C@H](OC(C)=O)[C@H](OC(C)=O)[C@@H]3[C@@H](OC(C)=O)[C@@]14O[C@@]3(C)COC(=O)c1cccnc1CCC(C)(O)C(=O)O[C@@H]([C@H](O)[C@@H]2OC(C)=O)[C@]4(C)O` (stereo not given in full), the inhibition result is “inactive”.
On the same count and under the same terms, for `CC(=O)OC[C@]12[C@H](OC(C)=O)[C@H](OC(C)=O)[C@@H]3[C@@H](OC(C)=O)[C@@]14O[C@@]3(C)COC(=O)c1cccnc1CCC(C)C(=O)O[C@@H]([C@H](OC(=O)c1ccco1)[C@@H]2OC(C)=O)[C@]4(C)O` (stereo not given in full) the value was “inactive”; for `CC1(C)O[C@]23[C@H](OC(=O)c4cccnc4)[C@H]1C[C@H](OC(=O)/C=C/c1ccccc1)[C@]2(C)[C@@H](OC(=O)c1ccccc1)CC[C@]3(C)O`, “inactive”.
On the same count and under the same terms, for `CC(=O)OC[C@]12[C@H](OC(C)=O)[C@H](OC(=O)c3ccccc3)[C@@H]3[C@@H](O)[C@@]14O[C@@]3(C)COC(=O)c1cccnc1CC[C@H](C)C(=O)O[C@@H]([C@H](OC(C)=O)[C@@H]2OC(C)=O)[C@]4(C)O` the value was “inactive”.
As for `CC(=O)OC[C@]12[C@H](OC(C)=O)[C@H](OC(C)=O)[C@@H]3[C@@H](OC(C)=O)[C@@]14O[C@@]3(C)COC(=O)c1cccnc1CC[C@H](C)C(=O)O[C@@H]([C@H](OC(C)=O)[C@@H]2OC(C)=O)[C@]4(C)O`, the inhibition result was “inactive”.
The same measure, in the same setting: for `CC(=O)OC[C@]12[C@H](OC(C)=O)[C@H](OC(C)=O)[C@@H]3[C@@H](OC(C)=O)[C@@]14O[C@@]3(C)COC(=O)c1cccnc1CCC(C)(OC(C)=O)C(=O)O[C@@H]([C@H](OC(=O)c1ccoc1)[C@@H]2OC(C)=O)[C@]4(C)O` (stereo not given in full) the value was “inactive”; for `CC(=O)OC[C@]12[C@H](OC(C)=O)[C@H](OC(C)=O)[C@@H]3[C@@H](OC(C)=O)[C@@]14O[C@@]3(C)COC(=O)c1cccnc1CCC(C)(OC(=O)c1ccoc1)C(=O)O[C@@H]([C@H](OC(=O)c1ccccc1)[C@@H]2OC(C)=O)[C@]4(C)O` (stereo not given in full), “inactive”.
The same measure, in the same setting: for `CC(=O)OC[C@]12[C@H](OC(C)=O)[C@H](OC(C)=O)[C@@H]3[C@@H](OC(C)=O)[C@@]14O[C@@]3(C)COC(=O)c1cccnc1CCC(C)(O)C(=O)O[C@@H]([C@H](OC(=O)c1ccccc1)[C@@H]2OC(C)=O)[C@]4(C)O` (stereo not given in full) the value was “inactive”.
Still for that read-out and setting: as for `CC(=O)OC[C@]12[C@H](OC(C)=O)[C@H](OC(C)=O)[C@@H]3[C@@H](O)[C@@]14O[C@@]3(C)COC(=O)c1cccnc1C(C)C(C)C(=O)O[C@@H]([C@H](OC(C)=O)[C@@H]2OC(C)=O)[C@]4(C)O` (stereo not given in full), the entry is “inactive”; as for `CC(=O)OC[C@]12[C@H](OC(C)=O)[C@H](OC(=O)c3cccnc3)[C@@H]3[C@@H](OC(C)=O)[C@@]14O[C@@]3(C)COC(=O)c1cnccc1C(C)C(C)C(=O)O[C@@H]([C@H](OC(C)=O)[C@@H]2OC(C)=O)[C@]4(C)O` (stereo not given in full), “inactive”.

A further experiment deals with Human alphaherpesvirus 2. The experiment is described as follows: Antiherpetic activity against HSV2 at 0.25 mg/ml by MTT assay. Type of experiment: functional. Put shortly:
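Anti-HSV2 test run by a previously reported method. Samples started at an initial concentration of 0.25 mg/mL and were assayed at several concentration levels. Four independent experiments were run at each level. Acyclovir was the positive control. The read-out was an MTT assay, with optical density measured on a multimode plate reader.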
As to `CC1(C)O[C@]23[C@H](OC(=O)c4cccnc4)[C@H]1C[C@H](OC(=O)c1ccccc1)[C@]2(C)[C@@H](OC(=O)c1ccccc1)CC[C@]3(C)O` [REGELIDINE], the inhibition at 250 µg/mL turned out to be 31.7%.
Still for that read-out and setting: for `Nc1nc2c(ncn2COCCO)c(=O)[nH]1` [ACYCLOVIR] the value was 60.6%.
